In brackets after ≈: the same amount, converted by molar mass.
Assays:
Type in all cases: functional
Escherichia coli [1] = assay: Antimicrobial activity against TolC efflux-deficient Escherichia coli K-12 after 16 to 20 hrs by broth microdilution method
Method in brief: (§1)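 CLSI broth microdilution. Log-phase cultures grown in cation-adjusted Mueller–Hinton broth and seeded at 1×10^5 CFU/mL. Plates incubated at 37 °C with shaking for 16–20 h. DMSO stocks of compound were diluted into medium to 1% DMSO final. Growth was read as OD600. MIC (μg/ml) is the lowest concentration with no apparent growth, averaged over at least 3 assays.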

Escherichia coli [2] = assay: Antimicrobial activity against efflux pump-positive Escherichia coli K-12 after 16 to 20 hrs by broth microdilution method; method in brief: as §1
Pseudomonas aeruginosa [3] = assay: Antimicrobial activity against efflux pump mexAB-oprM-deficient Pseudomonas aeruginosa PAO1 after 16 to 20 hrs by broth microdilution method; method in brief: as §1
Enterococcus faecalis [4] = assay: Antimicrobial activity vancomycin-resistant Enterococcus faecalis ATCC 51575 after 16 to 20 hrs by broth microdilution method
Method in brief: (§2)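 CLSI broth microdilution. Log-phase cultures in cation-adjusted Mueller–Hinton broth were seeded at 1×10^5 CFU/mL and incubated at 37 °C with shaking for 16–20 h. Compounds were diluted from DMSO stocks to a final 1% DMSO. Growth was read as OD600, and MIC was taken as the lowest concentration with no apparent growth. At least 3 runs were done, and the average MIC is reported in μg/ml.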

Staphylococcus aureus [5] = assay: Antimicrobial activity against Staphylococcus aureus ATCC 25923 after 16 to 20 hrs by broth microdilution method; method in brief: as §2
Staphylococcus aureus [6] = assay: Antimicrobial activity methicillin-resistant against Staphylococcus aureus clinical isolate 1094 after 16 to 20 hrs by broth microdilution method
Enterococcus faecalis [7] = assay: Antimicrobial activity Enterococcus faecalis ATCC 29212 after 16 to 20 hrs by broth microdilution method; method in brief: as §1
Bacillus anthracis = assay: Antimicrobial activity against Bacillus anthracis Sterne after 16 to 20 hrs by broth microdilution method; method in brief: as §2
Pseudomonas aeruginosa [8] = assay: Antimicrobial activity against efflux pump-positive Pseudomonas aeruginosa PAO1 ATCC BAA-47 after 16 to 20 hrs by broth microdilution method; method in brief: as §1
Acinetobacter baumannii = assay: Antimicrobial activity against Acinetobacter baumannii ATCC 19606 after 16 to 20 hrs by broth microdilution method; method in brief: as §1
Klebsiella pneumoniae = assay: Antimicrobial activity against Klebsiella pneumoniae ATCC 13882 after 16 to 20 hrs by broth microdilution method; method in brief: as §1
Haemophilus influenzae = assay: Antimicrobial activity against Haemophilus influenzae ATCC 10211 after 16 to 20 hrs by broth microdilution method
Method in brief: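 Broth microdilution per CLSI in Haemophilus Test Medium at 37 °C under 5% CO₂ for 16–20 h, seeded at 1×10^5 CFU/mL. Compound was added from DMSO stocks to 1% DMSO final. Growth was read as OD600. MIC (μg/ml) is the lowest concentration without apparent growth, averaged from at least 3 runs.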

Compound	MIC (Escherichia coli [1]) [µg/mL]	MIC (Escherichia coli [2]) [µg/mL]	MIC (Pseudomonas aeruginosa [3]) [µg/mL]	MIC (Enterococcus faecalis [4]) [µg/mL]	MIC (Staphylococcus aureus [5]) [µg/mL]	MIC (Staphylococcus aureus [6]) [µg/mL]	MIC (Enterococcus faecalis [7]) [µg/mL]	MIC (Bacillus anthracis) [µg/mL]	MIC (Pseudomonas aeruginosa [8]) [µg/mL]	MIC (Acinetobacter baumannii) [µg/mL]	MIC (Klebsiella pneumoniae) [µg/mL]	MIC (Haemophilus influenzae) [µg/mL]
CC(=O)O.c1cc2cc(-c3ccc(-c4cc5ccc(C6=NCCCN6)cc5[nH]4)s3)[nH]c2cc1C1=NCCCN1	0.31	0.63	1.25	0.16	0.08	0.16	0.16	0.16	5	5	0.63	
N/C(=N\O)c1ccc2cc(-c3ccc(-c4cc5ccc(/C(N)=N\O)cc5[nH]4)cc3)[nH]c2c1	0.63 (≈ 1.48 µM)	> 80	> 80	1.25 (≈ 2.94 µM)	0.31 (≈ 0.73 µM)	1.25 (≈ 2.94 µM)	2.5 (≈ 5.89 µM)	0.16 (≈ 0.377 µM)	> 80		> 80	
COC1CN=C(c2ccc3cc(-c4ccc(-c5cc6ccc(C7=NCC(OC)CN7)cc6[nH]5)cc4)[nH]c3c2)NC1.O=C(O)C(F)(F)F (centres undefined)	0.31	5	2.5	0.16	0.16	0.16	0.16	0.16	5	> 80	0.63	
CC1(C)CN=C(c2ccc3cc(-c4ccc(-c5cc6ccc(C7=NCC(C)(C)CN7)cc6[nH]5)cc4)[nH]c3c2)NC1.O=C(O)C(F)(F)F	0.63	0.63	40	0.63	0.31	0.31	0.31	0.31	10	> 80	0.63	2.5
FC1CN=C(c2ccc3cc(-c4ccc(-c5cc6ccc(C7=NCC(F)CN7)cc6[nH]5)cc4)[nH]c3c2)NC1.O=C(O)C(F)(F)F (centres undefined)	0.31	0.63	0.31	0.08	0.08	0.16	0.16	0.08	1.25	40	0.31	
CC1CN=C(c2ccc3cc(-c4ccc(-c5cc6ccc(C7=NCC(C)CN7)cc6[nH]5)cc4)[nH]c3c2)NC1.O=C(O)C(F)(F)F (centres undefined)	0.16	0.31	0.63	0.08	0.08	0.08	0.16	0.08	0.63	40	0.31	1.25
O=C(O)C(F)(F)F.c1cc2cc(CCc3cc4ccc(C5=NCCCN5)cc4[nH]3)[nH]c2cc1C1=NCCCN1	0.31	2.5	10	2.5	0.63	1.25	5	0.63	10	80		
NC(=O)c1ccc2cc(-c3ccc(-c4cc5ccc(C(N)=O)cc5[nH]4)cc3)[nH]c2c1	5 (≈ 12.7 µM)	> 80	> 80	> 80	2.5 (≈ 6.34 µM)	> 80	10 (≈ 25.4 µM)	> 80	> 80	> 80	> 80	
O=C(O)c1cn(C2CC2)c2cc(N3CCNCC3)c(F)cc2c1=O [CIPROFLOXACIN]	≤ 0.02	≤ 0.02	≤ 0.02	0.63 (≈ 1.9 µM)	0.31 (≈ 0.936 µM)		1.25 (≈ 3.77 µM)	0.08 (≈ 0.241 µM)	0.63 (≈ 1.9 µM)	1.25 (≈ 3.77 µM)	0.04 (≈ 0.121 µM)	10 (≈ 30.2 µM)
Cl.N=C(N)c1ccc2cc(-c3ccc(-c4cc5ccc(C(=N)N)cc5[nH]4)cc3)[nH]c2c1	0.16	0.63		0.16	0.16	0.31	0.04	0.08	10	40	0.63	
CC(=O)O.c1cc2cc(-c3cnc(-c4cc5ccc(C6=NCCCN6)cc5[nH]4)cn3)[nH]c2cc1C1=NCCCN1	0.31	2.5	5	0.31	0.31	0.31	0.31	0.16	5	> 80	1.25	
CC(=O)O.c1cc2cc(-c3ccc(-c4cc5ccc(C6=NCCN6)cc5[nH]4)nc3)[nH]c2cc1C1=NCCN1	0.63	2.5	> 80	0.31	0.31	0.31	0.31	0.31	> 80	> 80	2.5	
c1cc2cc(CCCc3cc4ccc(C5=NCCCN5)cc4[nH]3)[nH]c2cc1C1=NCCCN1	1.25 (≈ 2.85 µM)	80 (≈ 182 µM)	> 80	0.63 (≈ 1.44 µM)	20 (≈ 45.6 µM)	20 (≈ 45.6 µM)	80 (≈ 182 µM)	20 (≈ 45.6 µM)	> 80	> 80		
O=C(O)C(F)(F)F.c1cc2cc(-c3ccc(-c4cc5ccc(C6=NCCN6)cc5[nH]4)o3)[nH]c2cc1C1=NCCN1	0.63	20	> 80	> 80	40	40	> 80	5	> 80	> 80	> 80	
O=C(O)C(F)(F)F.OC1CN=C(c2ccc3cc(-c4ccc(-c5cc6ccc(C7=NCC(O)CN7)cc6[nH]5)cc4)[nH]c3c2)NC1 (centres undefined)	0.63	1.25	0.31	0.63	0.31	0.31	0.16	0.16	1.25	> 80	0.63	1.25
Cl.N/N=C(/N)c1ccc2cc(-c3ccc(-c4cc5ccc(/C(N)=N\N)cc5[nH]4)cc3)[nH]c2c1	0.63	2.5		0.63	0.63	1.25	0.63	0.31	10	> 80	1.25	
c1cc2cc(CCCCc3cc4ccc(C5=NCCCN5)cc4[nH]3)[nH]c2cc1C1=NCCCN1	0.16 (≈ 0.354 µM)	1.25 (≈ 2.76 µM)	40 (≈ 88.4 µM)	0.31 (≈ 0.685 µM)	0.63 (≈ 1.39 µM)	1.25 (≈ 2.76 µM)	2.5 (≈ 5.52 µM)	1.25 (≈ 2.76 µM)	40 (≈ 88.4 µM)	> 80		
CC(=O)O.c1cc2cc(-c3cnc(-c4cc5ccc(C6=NCCN6)cc5[nH]4)cn3)[nH]c2cc1C1=NCCN1	0.63	20	> 80	10	5	5	20	2.5	> 80	> 80	10	
NCc1ccc2cc(-c3ccc(-c4cc5ccc(CN)cc5[nH]4)cc3)[nH]c2c1.O=C(O)C(F)(F)F	1.25	5	40	1.25	0.63	1.25	1.25	1.25	40	> 80	2.5	
CCOC(=N)c1ccc2cc(-c3ccc(-c4cc5ccc(C(=N)OCC)cc5[nH]4)cc3)[nH]c2c1.Cl			> 80	10	0.63	5	2.5	2.5	> 80		> 80	
